Published values gathered from unrelated publications.
Protocols differ between the studies behind these lines.
Cell line: A549
Effect on: cell growth or viability

| SMILES | method | concentration | time | measurement | result |
| --- | --- | --- | --- | --- | --- |
| O=C(c1ccc(F)cc1)c1c[nH]c2ncc(-c3ccc(N4CCNCC4)nc3)cc12 | MTT | 10 µM | 48 h | viability | 94.7% |
| O=C(N/N=C1\C(=O)N(Cc2ccccc2)c2ccccc21)c1cc2ccccc2[nH]1 |  | 30 µM |  | inhibition | 98.4% |
| CC(=O)O[C@H]1C[C@H](O[C@H]2[C@@H](O)C[C@H](O[C@H]3[C@@H](O)C[C@H](O[C@H]4CC[C@@]5(C)[C@H](CC[C@@H]6[C@@H]5C[C@@H](O)[C@]5(C)[C@@H](C7=CC(=O)OC7)CC[C@]65O)C4)O[C@@H]3C)O[C@@H]2C)O[C@H](C)[C@H]1O | MTT | 5 µM | 24 h | inhibition | 73.9% |
| COc1cc([C@@H]2c3cc4c(cc3[C@H](O)[C@H]3COC(=O)[C@H]23)OCO4)cc(OC)c1OC | MTT |  | 72 h | EC50 | 0.024 µM |
| CCOC(=O)CCn1cc(C(=O)c2ccc(F)cc2)c2cc(-c3ccc(N4CCN(C(=O)OC(C)(C)C)CC4)nc3)cnc21 | MTT | 10 µM | 48 h | viability | 90.2% |
| O=C(N/N=C1\C(=O)N(Cc2ccccc2)c2ccc(Cl)cc21)c1cc2ccccc2[nH]1 |  | 30 µM |  | inhibition | 99.7% |
| CS(=O)(=O)N1CCN(c2ccc(-c3cnc4[nH]cc(C(=O)c5ccc(F)cc5)c4c3)cn2)CC1 | MTT | 10 µM | 48 h | viability | 97.3% |
| CC[C@@]1(OC(=O)[C@@H]2CCCN2)C(=O)OCc2c1cc1n(c2=O)Cc2cc3cc4c(cc3nc2-1)OCO4 | MTT |  |  | IC50 | 0.031 µM |
| CN1C[C@H](C(=O)N[C@]2(C)O[C@@]3(O)[C@@H]4CCCN4C(=O)[C@H](Cc4ccccc4)N3C2=O)C=C2c3cccc4[nH]cc(c34)C[C@H]21 | MTT |  | 72 h | EC50 | 13 µM |
| N.N.[Cl][Pt][Cl] | MTT |  |  | GI50 | 14.3 µM |
| O=C(c1ccc(F)cc1)c1c[nH]c2ncc(-c3ccnc(N4CCNCC4)c3)cc12 | MTT | 10 µM | 48 h | viability | 101% |
| O=C(N/N=C1\C(=O)N(Cc2ccc(Cl)cc2)c2ccccc21)c1cc2ccccc2[nH]1 |  | 30 µM |  | inhibition | 96.9% |
| N.N.[Cl][Pt][Cl] | SRB |  | 72 h | EC50 | 4.5 µM |
| Cc1c(Cc2cccc(N(C)S(=O)(=O)CCCNCCCC(=O)N3CCN(c4ccc(Nc5c(C(N)=O)cnc6ccc(-c7cnc8ccccc8c7)cc56)cc4C(F)(F)F)CC3)c2)c(=O)oc2cc(OC(=O)N(C)C)ccc12 | CCK-8 |  |  | GI50 | 4.66 µM |
| N#Cc1ccc(CN2C(=O)/C(=N\NC(=O)c3cc4ccccc4[nH]3)c3ccccc32)cc1 |  | 30 µM |  | inhibition | 94.6% |
| C[C@]12CC[C@H](O)C[C@H]1CC[C@@H]1[C@@H]2C[C@@H](O)[C@]2(C)[C@@H](C3=CC(=O)OC3)CC[C@]12O | MTT | 5 µM | 24 h | inhibition | 72.3% |
| COc1ccc(C(=O)c2c[nH]c3ncc(-c4ccc(N5CCN(C(=O)OC(C)(C)C)CC5)nc4)cc23)cc1 | MTT | 10 µM | 48 h | viability | 88.1% |
| O=C(N/N=C1\C(=O)N(Cc2ccccc2)c2ccc(Br)cc21)c1cc2ccccc2[nH]1 |  | 30 µM |  | inhibition | 96.1% |
